We go through two compounds from ChEMBL document CHEMBL4732044, “Discovery of a promising agent IQZ23 for the treatment of obesity and related metabolic disorders” (Eur J Med Chem, 2020).

Series [1] relates to 3T3-L1. Kind of series: Lipid lowering activity in mouse 3T3-L1 cells assessed as reduction in adipogenic cocktail-induced triglyceride levels incubated for 6 days by GPO-POD assay. It counts as functional, cell-based. The settings on record: for EC50: 3T3-L1, 144 h. In a few lines: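 Confluent 3T3-L1 cells were treated from day 0 in cocktail (IBMX, dexamethasone, insulin) for 3 days, then re-dosed in insulin medium for 3 more days. For dose–response, concentrations were 0–10 µM (0.01, 0.1, 0.3, 1, 3, 10). On day 6, cells were lysed in 0.2% Triton X-100 and TG was measured by GPO-POD and normalized to BCA protein as % of control. EC50 was fitted from the dose–response. N = 4.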

Series [2] in a line: Stability in Sprague-Dawley rat liver microsomes assessed as rate constant […] up to 60 mins in presence of NADPH by LC-MS/MS analysis. It is filed as ADME, Microsome.
For series [3], the system named is 3T3-L1. Kind of series: Lipid lowering activity in mouse 3T3-L1 cells assessed as adipogenic cocktail-induced triglyceride levels at 1 uM after 3 days by GPO-POD assay relative to control. The settings on record: time 3 day. It counts as functional. In a few lines:
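3T3-L1 cells were differentiated (cocktail on days 0–3, insulin thereafter) with 1 µM compound present during defined windows (days 0–3, 3–6, 6–9, or 0–3/0–6/0–9). TG was measured at day 9 by GPO-POD after Triton X-100 lysis and sonication. TG was normalized to BCA protein and expressed as % of differentiated control.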

The test system of series [4] is 3T3-L1. The series is described as follows: Inhibition of mouse 3T3-L1 cells adipocyte differentiation assessed as reduction in adipogenic cocktail-induced SREBP-1c protein expression at 0.3 to 1 uM after 24 hrs by Western blot analysis. It is filed as functional, cell-based. To be noted: dose 0.3-1 µM. The method, boiled down: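 3T3-L1 preadipocytes were exposed to adipogenic cocktail with compound (0.3 or 1 µM) and harvested on day 1. Lysates were resolved by SDS-PAGE, immunoblotted (primary antibody overnight at 4 °C, HRP secondary) and quantified by densitometry normalized to actin.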

Series [5] relates to 3T3-L1. Kind of series: Inhibition of mouse 3T3-L1 cells adipocyte differentiation assessed as reduction in adipogenic cocktail-induced fatty acid synthase protein expression at 0.3 to 1 uM after 6 days by Western blot analysis. It is filed as functional, cell-based. The settings on record: dose 0.3-1 µM, time 6.0 day. In a few lines: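 3T3-L1 preadipocytes were differentiated with cocktail for 3 days, then insulin medium for 3 days, with compound (0.3 or 1 µM) present throughout. Cells were harvested on day 6 and proteins measured by Western blot, with densitometry normalized to actin.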
(A western blot detects proteins with antibodies after separation by electrophoresis.)

The subject of series [6] is 3T3-L1. The series is described as follows: Activation of AMPK pathway in adipogenic cocktail-induced mouse 3T3-L1 cells with SiRNA-induced AMPKalpha knock down assessed as decrease in PPARgamma protein expression at 1 uM after 24 hrs by Western blot analysis. It is filed as cell-based. In a few lines: (§1)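 3T3-L1 cells at 80% density transfected with 50 nM AMPKα siRNA or negative control for 24 h. Once confluent, differentiated with adipogenic cocktail with or without compound. Protein by Western blot normalized to actin. TG measured by GPO-POD kit, normalized to BCA protein, expressed as % of control.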

The test system of series [7] is 3T3-L1. The series is described as follows: Activation of AMPK pathway in adipogenic cocktail-induced mouse 3T3-L1 cells with SiRNA-induced AMPKalpha knock down assessed as decrease in TG level at 1 uM after 6 days by GPO-POD assay. It counts as cell-based. The settings on record: time 6.0 day. The method, boiled down:
as §1

For series [8], the system named is C2C12. The series is described as follows: Activation of AMPK pathway in mouse C2C12 cells assessed as increase in glucose uptake at 1 uM after 6 hrs in presence of LY-294002 by 2-NBDG/Hoechst 33342 staining based Confocal microscopic method. It is filed as cell-based. The settings on record: filed as activator. In a few lines:
(§2)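 C2C12 myoblasts kept in DMEM with 10% FBS and 1% penicillin/streptomycin at 37 °C under 5% CO2.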

In series [9] the test system is Mus musculus. Kind of series: Antiobesity activity in high fat diet-induced obese C57BL/6J mouse model assessed as decrease in AUC of GTT at 20 mg/kg, ip administered for every other days for 3 weeks by GTT method. It counts as functional, organism-based. In a few lines: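 Male C57BL/6J mice on HFC diet dosed i.p. For GTT, after 3 weeks of treatment: 6 h fast, then i.p. glucose 2 g/kg. For ITT, after 6 weeks: 6 h fast, then i.p. insulin 0.4 U/mouse. Tail-vein glucose measured at 0, 15, 30, 60 and 120 min; AUC calculated.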

Series [10] in a line: Clearance in Sprague-Dawley rat at 2 mg/kg, iv up to 24 hrs by LC-MS/MS analysis. It counts as ADME, organism-based. To be noted: in vivo. In a few lines: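 Male SD rats (180–220 g, n = 3) received compound in ethanol/saline (5:95), either intravenously at 2 mg/kg or intragastrically at 5 mg/kg. Plasma was sampled at 0, 0.5, 1, 2, 4, 8, 12 and 24 h. Concentrations were measured by LC-MS/MS, and PK parameters were calculated from the concentration–time data.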

For series [11], the system named is Mus musculus. Kind of series: Antiobesity activity in high fat diet-induced obese C57BL/6J mouse model assessed as free fatty acid level at 20 mg/kg, ip administered for every other days for 6 weeks by auto-analyzer method (reference value: 1668.5 +/- 144.6 uM). It is filed as functional. In a few lines: (§3)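 Male C57BL/6J mice (7–8 weeks) fed HFC diet (60% fat, 1% cholesterol) for up to 14 weeks. From week 9, given 20 mg/kg i.p. every other day for 6 weeks in saline with 10% ethanol and 10% castor oil, or vehicle. Body weight and food intake recorded daily. At end, mice fasted 6 h, anesthetized, and blood collected into EDTA. Plasma chemistry run on an auto-analyzer; insulin by ultra-sensitive ELISA.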

The subject of series [12] is Mus musculus. Kind of series: Antiobesity activity in high fat diet-induced obese C57BL/6J mouse model assessed as cholesterol level at 20 mg/kg, ip administered for every other days for 6 weeks by auto-analyzer method (reference value: 6.2 +/- 0.3 mM). It counts as functional. In a few lines: as §3
For series [13], the system named is 3T3-L1. Kind of series: Activation of AMPK pathway in adipogenic cocktail-induced mouse 3T3-L1 cells assessed as decrease in ATP level at 1 uM after 24 hrs. To be noted: filed as activator. It counts as cell-based. The method, boiled down: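 Confluent 3T3-L1 pre-adipocytes exposed to adipogenic cocktail (0.5 mM IBMX, 100 ng/mL dexamethasone, 2 µg/mL insulin) with compound at 0.3 or 1 µM for 24 h. ATP quantified with a commercial luminescent kit and normalized to protein.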

In series [14] the test system is C2C12. The series is described as follows: Activation of AMPK pathway in mouse C2C12 cells assessed as increase in glucose uptake at 1 uM after 6 hrs in presence of insulin by 2-NBDG/Hoechst 33342 staining based Confocal microscopic method. It is filed as cell-based. To be noted: filed as activator. The method, boiled down: as §2
The test system of series [15] is 3T3-L1. Kind of series: Activation of AMPK pathway in mouse 3T3-L1 cells assessed as increase in TFAM mRNA expression at 1 uM after 24 hrs by RT-qPCR analysis. It is filed as cell-based. To be noted: filed as activator.
Series [16] deals with 3T3-L1. Kind of series: Activation of AMPK pathway in mouse 3T3-L1 cells assessed as increase in CPT-1beta mRNA expression at 1 uM after 24 hrs by RT-qPCR analysis. It counts as cell-based. To be noted: filed as activator. In general terms: Quantitative PCR measures a nucleic acid by following its amplification.
The nature of series [17]: Half life in Sprague-Dawley rat at 2 mg/kg, iv up to 24 hrs by LC-MS/MS analysis. To be noted: in vivo.
Series [18] is described as follows: Clearance in Sprague-Dawley rat at 2 mg/kg, iv up to 24 hrs by LC-MS/MS analysis. To be noted: in vivo.
Series [19] is described as follows: AUC(0 to infinity) in Sprague-Dawley rat at 2 mg/kg, iv up to 24 hrs by LC-MS/MS analysis. To be noted: in vivo.

What is called EC50 is the concentration giving half of the maximal effect. What is called clearance is the volume of plasma or blood freed of the substance per unit of time. The half-life is the time in which the quantity being followed falls by half. As a reminder, the AUC(0-inf) is total exposure, with the tail of the curve extrapolated.

Active and inactive are the calls of the source. No cut-off for these calls is given here.

`COc1ccc2[nH]c(-c3nc(NCCCCN4CCCC4)c4ccccc4n3)c(C=O)c2c1`: in the series with 3T3-L1 [1], the EC50 is 33 nM. The Activity result was “Dose-dependent effect” with 3T3-L1 [1] (dose 1-5 µM, time 6.0 day); 74.2% in the series with 3T3-L1 [3]; 694.4 µM in the series on Mus musculus [11]; 4.7 mM with Mus musculus [12]. Further, the k el at 1 h in series [2] is 6.17e-05 s⁻¹. The inhibition result in the series with 3T3-L1 [4] and with 3T3-L1 [5] was “Active” in each case. The result in the series on 3T3-L1 [6] and in the series with 3T3-L1 [7] was inactive. Further, the outcome in the series on C2C12 [8] and in the series on Mus musculus [9] was Active. Also, the clearance in series [10] is 107 mL/min/kg.
Regarding `CN(C)CCCNc1nc(-c2[nH]c3ccccc3c2C=O)nc2ccccc12`, the EC50 in the series on 3T3-L1 [1] is 91 nM. Also, the k el at 1 h in series [2] is 8.83e-05 s⁻¹. Also, the outcome with 3T3-L1 [13], in the series with C2C12 [14], with 3T3-L1 [15] and with 3T3-L1 [16] was Active. For the same compound, in series [17], the half-life was 3.14 h. In [18], the clearance is 125 mL/min/kg. The same compound yielded an AUC(0-inf) in series [19] of 671 ng·h/mL.
